Reference: ChEMBL document CHEMBL3351845, “Synthesis and in vitro stability of amino acid prodrugs of 6-β-naltrexol for microneedle-enhanced transdermal delivery” (Bioorg Med Chem Lett, 2014)

Assays:
[1] = Stability in pH 5.0 0.3 M acetate buffer assessed as time duration in which 90% produg stability at 1 mg by HPLC method; assay type: physicochemical; details: in vitro
How it was run: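 Roughly 1 mg prodrug was added to 10 mL of 0.3 M acetate buffer, pH 5.0, thermostated at 32 °C, then vortexed 1 min and filtered through 0.45 μm nylon. Degradation was followed over time by C-8 reversed-phase HPLC with UV at 215 or 278 nm, mobile phase 70:30 ACN:aqueous TFA/octane sulfonate, pH 3.0. t90 is the time to 10% loss; runs in duplicate.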

[2] = Half life in pH 7.4 25 mM HEPES buffered Hank's balanced salt solution at assessed as prodrug hydrolysis 1 mg by HPLC method; assay type: physicochemical; details: buffer
How it was run: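 About 1 mg prodrug went into 10 mL of 25 mM HEPES-buffered Hanks' balanced salt solution, pH 7.4, held at 37 °C. The mixture was vortexed 1 min and filtered through 0.45 μm nylon. Samples were run by reversed-phase C-8 HPLC with UV at 215 or 278 nm, mobile phase 70:30 ACN:aqueous 0.1% TFA/0.065% octane sulfonate, pH 3.0. Half-life was read from pseudo-first-order hydrolysis; duplicate runs.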

[3] = tested on: Plasma; assay: Half life in 50% human plasma in presence of 50% PBS buffer assessed prodrug hydrolysis by HPLC method; assay type: ADME, cell-free
How it was run: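 Each prodrug was made up as a DMSO stock, and 40.0 μL was added to 760.0 μL of 50% human plasma in 50% PBS (pH 7.4), pre-warmed to 37 °C. Aliquots taken at set times got salicylamide internal standard, were vortexed, centrifuged, dried under N2, and taken up in methanol/0.04% HFBA. Analysis used gradient HPLC on a phenyl column against an eight-point calibration. Kapp came from log(AUC prodrug/AUC IS) versus time; n=3, mean ± SD.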

[4] = Solubility in pH 7.4 25 mM HEPES buffered Hank's balanced salt solution by HPLC method; assay type: physicochemical; details: buffer

Compound | Time [1] | t1/2 [2] | t1/2 [3] | solubility [4]
C[C@H](N)C(=O)O[C@@H]1CC[C@@]2(O)[C@H]3Cc4ccc(O)c5c4[C@@]2(CCN3CC2CC2)[C@H]1O5 | 0.412 days | – | – | –
CC(C)[C@H](N)C(=O)O[C@@H]1CC[C@@]2(O)[C@H]3Cc4ccc(O)c5c4[C@@]2(CCN3CC2CC2)[C@H]1O5 | 5.2 days | 11.5 h | 18.2 h | –
CC(C)C[C@H](N)C(=O)O[C@@H]1CC[C@@]2(O)[C@H]3Cc4ccc(O)c5c4[C@@]2(CCN3CC2CC2)[C@H]1O5 | 0.9 days | – | – | –
CCC(C)[C@H](N)C(=O)O[C@@H]1CC[C@@]2(O)[C@H]3Cc4ccc(O)c5c4[C@@]2(CCN3CC2CC2)[C@H]1O5 (some centres not stated) | 14 days | 22 h | 31.2 h | Insoluble
NCCC(=O)O[C@@H]1CC[C@@]2(O)[C@H]3Cc4ccc(O)c5c4[C@@]2(CCN3CC2CC2)[C@H]1O5 | 5.6 days | 12 h | – | –
O=C(O[C@@H]1CC[C@@]2(O)[C@H]3Cc4ccc(O)c5c4[C@@]2(CCN3CC2CC2)[C@H]1O5)[C@@H]1CCCN1 | 0.217 days | – | – | –
